Screens as filed in PubChem.
bCat nuc transl: modulators of beta-catenin nuclear translocation, primary screen, imaging, HeLa cells, immunofluorescence, high-content; nuclear translocation activity, % at 5 µM; 190,000 tested, 0.3% active; AID 1665, 2009;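 active means nuclear translocation activity above 50% at 5 µM, with a well cell count of 50 or more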;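 further: per-cell ratio of nuclear to cytoplasmic median beta-catenin stain intensity; plate controls were DMSO negative control for no effect and GSK-3 inhibitor IX positive control for full effect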
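Signal – beta-catenin immunofluorescence imaging with DAPI · Test system – human HeLa cell line · Dosing – 5 µM primary single dose, 0.1% DMSO, 0.02–20 µM confirmation series · Measure – % activation, nuclear-to-cytoplasmic median beta-catenin signal ratio per cell · Incubation – 24 h compound exposure at 37°C, 5% CO2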
MT stabilize HCS: microtubule stabilizers in HeLa cells, primary screen, imaging, high-content imaging; HeLa tubulin immunostaining HCS, 24 h; share of cells brighter than vehicle mean+2SD; % tubulin-high responders, % at 10 µM; 200,000 tested, 0.83% active;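 active means plate Z-score above 3 for both tubulin-high and condensed-nucleus cell shares, with cell loss under 80%, at 10 µM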;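 further: anti alpha tubulin signal scored within the nucleus-defined area of each cell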
HMGR II inh: inhibitors of E. faecalis class II HMGR, primary screen, biochemical, Enterococcus faecalis; HMG-CoA reductase (Enterococcus faecalis, mvaE); purified E. faecalis HMGR, NADPH absorbance 340 nm kinetic; inhibition, % at 10 µM; 190,000 tested, 0.41% active; AID 1066, 2008;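 active means inhibition above a set limit, the median over all tested compounds plus 3 SD, cut at about 9.5% in these data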;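 further: enzyme runs in reverse so mevalonate oxidation gives rising NADPH absorbance; 0% = complete reaction with DMSO and 100% = background rate lacking mevalonate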
EP2 antag: human EP2 receptor antagonists, primary screen, TR-FRET cAMP, C6 glioma cells. inhibition, % at 25 µM. 260,000 tested, 0.52% active. Prostaglandin E2 receptor EP2 subtype (Homo sapiens), P43116. C6 glioma cells expressing human EP2; cells stimulated with saturating PGE2;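 active means percent inhibition above 40 after rounding to a whole number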;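 further: rat C6 glioma host cells with rolipram phosphodiesterase inhibitor present; the protocol text gives 20 µM as final concentration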
Target sequence (P43116 whole entry, looked up): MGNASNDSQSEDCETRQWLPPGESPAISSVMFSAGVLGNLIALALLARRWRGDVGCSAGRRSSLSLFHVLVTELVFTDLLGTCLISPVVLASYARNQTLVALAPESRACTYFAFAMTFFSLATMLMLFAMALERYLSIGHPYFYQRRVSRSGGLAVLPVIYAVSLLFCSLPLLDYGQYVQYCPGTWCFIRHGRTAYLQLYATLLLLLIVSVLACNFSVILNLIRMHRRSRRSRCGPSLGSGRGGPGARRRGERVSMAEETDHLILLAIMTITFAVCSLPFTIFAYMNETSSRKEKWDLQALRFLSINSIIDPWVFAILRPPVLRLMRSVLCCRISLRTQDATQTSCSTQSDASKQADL
EP2 modulator: EP2 receptor modulators, cAMP readout, primary screen, cell-based, HTRF cAMP, PGE2 stimulation; Prostaglandin E2 receptor EP2 subtype (Homo sapiens), P43116; EP2-expressing cells, cAMP HTRF FRET, PGE2 co-stimulation; induction, % at 25 µM; 260,000 tested, 0.83% active;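 active means compounds whose cAMP rise, as percent of the full-agonist control response, exceeds 60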;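 further: rat C6 glioma line stably carrying human EP2 under a CMV promoter; the protocol text gives 20 µM as final concentration; 100% = response of wells given 1 µM PGE2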
Tb hexokinase: Trypanosoma brucei hexokinase 1 inhibitors, primary screen, biochemical, G6PDH-coupled NADH absorbance, MLSCN library. recombinant TbHK1, G6PDH-coupled NADH A340. 220,000 tested, 0.11% active. inhibition, % at 10 µM;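 active means inhibition of 50% or more in the single-dose primary screen; inactive means inhibition below 50%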
The depositor's hits bear a star. Only some compounds are listed: those with a hit (about 2.4% of all), similar ones and a draw of the others.

How did O=C(Nc1cccnc1)c1ccc(Cl)c(S(=O)(=O)N2CCCCCC2)c1 do in these assays?
bCat nuc transl: -5.6; MT stabilize HCS: 1.6; HMGR II inh: -4.9; EP2 antag: 12.8; EP2 modulator: -10.0; Tb hexokinase: 2.8

What do the screens show for `CSc1nc(=S)c2[nH]c(=S)[nH]c2[nH]1`?
bCat nuc transl: -4.5; EP2 antag: 44.5*; EP2 modulator: 23.6; Tb hexokinase: -12.8

Results for COc1ccc(NC(=S)N(CCCN2CCCC2)Cc2cccn2Cc2ccc(Cl)cc2)cc1Cl ?
bCat nuc transl: 0.2; MT stabilize HCS: 59.7*; HMGR II inh: -7.7; EP2 antag: 5.7; EP2 modulator: -35.2; Tb hexokinase: 11.3

How did CCCOc1ccc(C2C3=C(CCCC3=O)NC3=C2C(=O)CCC3)cc1Cl do in these assays?
EP2 antag: 7.2; EP2 modulator: 6.8

Results for Cn1c(-c2ccc(F)cc2)cnc1NCc1cccc(F)c1 ?
bCat nuc transl: 38.1; MT stabilize HCS: 14.5*; HMGR II inh: -1.9; EP2 antag: 5.4; EP2 modulator: -32.4; Tb hexokinase: 9.8

How did C=CCn1c2cc(C)sc2c2cnn(CC(=O)N(CC)CC)c(=O)c21 do in these assays?
EP2 modulator: -25.2

What do the screens show for `O=C(N/N=C/c1cccs1)c1n[nH]c2c1CCCC2`?
bCat nuc transl: 0.2; EP2 antag: 5.6; EP2 modulator: -19.6; Tb hexokinase: -44.3

What do the screens show for `COc1ccc(Cl)cc1S(=O)(=O)n1cnc2ccccc21`?
bCat nuc transl: 1.7; MT stabilize HCS: 26.4*; HMGR II inh: 2.8; EP2 antag: 9.0; EP2 modulator: -2.5; Tb hexokinase: 4.9

Results for COC(=O)n1c(=S)oc2cc(Cl)ccc21 ?
MT stabilize HCS: 4.0; HMGR II inh: -2.4; EP2 antag: 2.1; EP2 modulator: 43.1; Tb hexokinase: 18.2

How did CCn1c(=O)cc(SCC(=O)NCc2ccco2)c2ccccc21 do in these assays?
bCat nuc transl: 55.0*; MT stabilize HCS: 45.7*; HMGR II inh: -1.5; EP2 antag: 13.5; EP2 modulator: 3.0; Tb hexokinase: -3.6

Results for COc1ccc(/C=N/NC(=O)CCn2cnc(-c3ccccc3)c2-c2ccccc2)cc1OC ?
bCat nuc transl: 45.5; MT stabilize HCS: 22.0*; HMGR II inh: -4.3; EP2 antag: 5.7; EP2 modulator: 10.8; Tb hexokinase: -17.3

What do the screens show for `COc1ccc2nc(NC(=O)c3cccc(OCc4c(C)noc4C)c3)sc2c1`?
bCat nuc transl: 72.5*; MT stabilize HCS: 30.4*; HMGR II inh: -1.3; EP2 modulator: -3.6; Tb hexokinase: -8.0

Results for O=C(C[N+]12CN3CN(CN(C3)C1)C2)c1ccc(-c2ccccc2)cc1 ?
EP2 antag: 57.8*; EP2 modulator: 4.2

How did Cc1nc2ncccn2c1-c1csc(Nc2ccc(N(C)C)cc2)n1 do in these assays?
bCat nuc transl: 36.2; MT stabilize HCS: 12.7; HMGR II inh: -5.0; EP2 antag: 6.3; EP2 modulator: -4.7; Tb hexokinase: -10.5

Results for CCOC(=O)Cc1csc(NC(=O)CCC(=O)O)n1 ?
bCat nuc transl: -2.7; EP2 antag: 11.3; EP2 modulator: 8.3; Tb hexokinase: -12.3

Results for NC(=O)c1sc2nc(N3CCOCC3)c3c(c2c1N)CCCC3 ?
MT stabilize HCS: 0.2; HMGR II inh: 4.0; EP2 antag: 22.0; EP2 modulator: 25.5; Tb hexokinase: -23.8

How did CN(C)CCC[C@@H]1c2ccccc2Oc2ccc(C(F)(F)F)cc21 do in these assays?
EP2 antag: 58.5*; EP2 modulator: -31.9

What do the screens show for `O=[N+]([O-])c1ccccc1N/N=C/c1ccc2c(c1)OCO2`?
bCat nuc transl: 0.0; MT stabilize HCS: 5.1; HMGR II inh: 1.0; EP2 antag: 8.8; EP2 modulator: -4.1; Tb hexokinase: -7.3

Results for COc1ccc(NC(=O)CSc2nnc(COc3ccccc3C)n2C)c(OC)c1 ?
EP2 antag: 8.0; EP2 modulator: -43.1

What do the screens show for `C[C@H]1CCC/C=C\[C@@H]2C[C@H](OC(=O)CN(C)C)C[C@H]2[C@@H](O)/C=C\C(=O)O1`?
EP2 antag: 46.5*; EP2 modulator: -1.3

Results for CN1CCN(C2=C(Cl)C(=O)C(c3cnc(N4CCCCC4)s3)=C(Cl)C2=O)CC1 ?
bCat nuc transl: -3.5; MT stabilize HCS: 2.2; HMGR II inh: -6.8; EP2 antag: 103.6*; EP2 modulator: -56.6; Tb hexokinase: -1.8

How did CCOCCOC(=O)c1[nH]c2c(c1C)C(=O)CC(c1cccs1)C2 (stereo not given) do in these assays?
bCat nuc transl: 63.4*; MT stabilize HCS: 13.0; HMGR II inh: 0.7; EP2 antag: 7.8; EP2 modulator: -24.2; Tb hexokinase: -4.1

How did O=C(Nc1ccccc1Cl)O/N=C/c1ccncc1 do in these assays?
MT stabilize HCS: 0.9; EP2 antag: 6.2; Tb hexokinase: 2.7

What do the screens show for `O=C(N/N=C/c1cccs1)C1COc2ccccc2O1` (stereo not given)?
bCat nuc transl: 10.9; MT stabilize HCS: 39.8*; HMGR II inh: -0.7; EP2 antag: 13.6; EP2 modulator: -14.5; Tb hexokinase: -6.8

Results for CCCCN(CCCC)C(=O)c1sc2nc(N3CCOCC3)c3c(c2c1N)CCCC3 ?
bCat nuc transl: -0.6; EP2 antag: 10.0; EP2 modulator: 87.3*; Tb hexokinase: -13.7

How did Cc1ccc2c(C(=O)CN3CCN(c4cnccn4)CC3)c[nH]c2c1 do in these assays?
EP2 antag: 6.1; EP2 modulator: -65.0

Results for COc1ccc(-c2noc(-c3ccoc3C)n2)cc1 ?
bCat nuc transl: 2.4; MT stabilize HCS: 10.5*; HMGR II inh: -0.4; EP2 antag: 17.1; EP2 modulator: 7.0; Tb hexokinase: -2.6

Results for CC[n+]1ccc(/C=C/c2ccc(N(C)C)cc2)c2ccccc21 ?
bCat nuc transl: 0.2; MT stabilize HCS: 32.0; HMGR II inh: 0.6; EP2 antag: 95.9*; EP2 modulator: -315.9; Tb hexokinase: 2.3

Results for COC(=O)C1=C(C)NC2=C(C(=O)c3ccccc32)C1c1ccc(OC)c(OC)c1OC (stereo not given) ?
EP2 antag: 10.4; EP2 modulator: 17.9
